The text below walks through data of ChEMBL document CHEMBL1144559, “4-Pyridone derivatives as new inhibitors of bacterial enoyl-ACP reductase FabI” (Bioorg Med Chem, 2007).

A short description of assay [1]: Inhibition of Escherichia coli DH5-alpha His tagged Fab1. More on the design: species or system DH5alpha. The gist of the method:
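His-tagged E. coli FabI was expressed in E. coli TOP10 (0.2% arabinose induction), purified on Ni–NTA and eluted with 250 mM imidazole. NADH consumption was read at 340 nm for 10 min at room temperature. IC50 is the concentration giving 50% reduction of absorption.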

The next assay concerns Staphylococcus aureus. Put plainly: Antimicrobial activity against Staphylococcus aureus ATCC 29213. Format: functional. The procedure, abridged:
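Agar dilution on Mueller–Hinton agar with 5% horse blood, twofold serial compound dilutions. About 10^4 CFU per spot inoculated. Plates incubated at 35 °C for 20 h. MIC taken as the lowest concentration preventing visible growth.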

≈ marks a conversion by molar mass, not a printed value.

A word on the IC50: it is the concentration that inhibits the measured activity by half. Low readings indicate higher potency, high ones lower potency. One may read the MIC as the lowest concentration found to suppress growth. In the case of `Cc1c(Cc2c(Cl)cccc2Cl)c(=O)ccn1Cc1ccccc1`, the IC50 in assay [1] stood at 0.3 µM. Besides, in the assay on Staphylococcus aureus, the minimal inhibitory concentration (MIC) was 0.5 µg/mL (≈ 1.4 µM). The like results for `CCCCc1c(Cc2c(Cl)cccc2Cl)c(=O)ccn1Cc1ccccc1` were, in that order, 4.5 µM and 32 µg/mL (≈ 79.9 µM). The like results for `COC(=O)c1ccc(Cn2ccc(=O)c(Cc3c(Cl)cccc3Cl)c2C)cc1` were, in that order, 0.3 µM and over 128 µg/mL. The like results for `Cc1c(Cc2c(Cl)cccc2Cl)c(=O)ccn1Cc1ccc(C(=O)O)cc1` were, in that order, 22 µM and over 128 µg/mL. For the molecule `Cc1c(Cc2ccccc2)c(=O)ccn1Cc1ccccc1`, in assay [1], the IC50 turned out to be 20 µM. This molecule also showed an MIC with Staphylococcus aureus of 64 µg/mL (≈ 221 µM).

For the molecule `Cc1c(Cc2ccccc2Cl)c(=O)ccn1Cc1ccccc1`, the IC50 in assay [1] came out at 4.2 µM. Besides, the MIC against Staphylococcus aureus stood at 64 µg/mL (≈ 198 µM). The like results for `Cc1c(Cc2ccc(Cl)cc2Cl)c(=O)ccn1Cc1ccccc1` were, in that order, 2 µM and 32 µg/mL (≈ 89.3 µM).

The molecule `Cc1c(Cc2c(F)cccc2F)c(=O)ccn1Cc1ccccc1` gave an IC50 in assay [1] of 2.7 µM. This molecule had an MIC against Staphylococcus aureus of 4 µg/mL (≈ 12.3 µM). As to `C=Cc1c(C)n(Cc2ccccc2)ccc1=O`, in assay [1], the IC50 is over 100 µM. `Cc1c(CCc2ccccn2)c(=O)ccn1Cc1ccccc1` had an IC50 in assay [1] of over 100 µM.

As for `Cc1c(CC2CCCCC2)c(=O)ccn1Cc1ccccc1`, the midpoint of inhibition in assay [1], the IC50, lay at 0.4 µM. In the assay on Staphylococcus aureus, this molecule displayed an MIC of 32 µg/mL (≈ 108 µM). On the same counts, the results for `Cc1c(Cc2c(Cl)cccc2Cl)c(=O)ccn1CCCCCO` are 1.8 µM and 8 µg/mL (≈ 22.6 µM). For `Cc1c(Cc2c(Cl)cccc2Cl)c(=O)ccn1CCCCC(=O)O`, the midpoint of inhibition in assay [1], the IC50, lay at 110 µM. Molecule `Cc1c(Cc2c(Cl)cccc2Cl)c(=O)ccn1Cc1c(Cl)cccc1Cl` registered an IC50 in assay [1] of 8.4 µM. Also, in the assay with Staphylococcus aureus, inhibition of growth (MIC) required 32 µg/mL (≈ 74.9 µM). On the same counts, the results for `Cc1c(Cc2c(Cl)cccc2Cl)c(=O)ccn1Cc1ccc(N)cc1` are 0.29 µM and 1 µg/mL (≈ 2.68 µM).

In assay [1], `Cc1c(Cc2c(Cl)cccc2Cl)c(=O)ccn1Cc1ccco1` gave an IC50 of 0.47 µM. In the assay with Staphylococcus aureus, the MIC is 2 µg/mL (≈ 5.74 µM). In assay [1], `Cc1cccc(C)c1Cc1c(C)n(Cc2ccccc2)ccc1=O` showed an IC50 of 4.3 µM. The molecule further had an MIC against Staphylococcus aureus of 16 µg/mL (≈ 50.4 µM). The like results for `CCCCc1cc(=O)c(Cc2c(Cl)cccc2Cl)c(C)[nH]1` were, in that order, 0.38 µM and 8 µg/mL (≈ 24.7 µM). On the same counts, the results for `CCCCn1ccc(=O)c(Cc2c(Cl)cccc2Cl)c1C` are 0.31 µM and 2 µg/mL (≈ 6.17 µM).

On to `CCCCCCCCCCn1ccc(=O)c(Cc2c(Cl)cccc2Cl)c1C`, for which, in assay [1], it took 0.22 µM to reach half-maximal inhibition (IC50). Further, in the assay on Staphylococcus aureus, the MIC stood at 32 µg/mL (≈ 78.4 µM). In assay [1], `Cc1[nH]c(CC2CCCCC2)cc(=O)c1Cc1c(Cl)cccc1Cl` gave a half-maximal inhibitory concentration (IC50) of 0.29 µM. Further, the MIC against Staphylococcus aureus worked out at 2 µg/mL (≈ 5.49 µM). `Cc1c(/C=C/c2ccccn2)c(=O)ccn1Cc1ccccc1` had an IC50 in assay [1] of over 100 µM. In assay [1], `Cc1c(Cc2c(F)cccc2Cl)c(=O)ccn1Cc1ccccc1` registered an IC50 of 0.39 µM. This molecule also gave an MIC against Staphylococcus aureus of 2 µg/mL (≈ 5.85 µM). On the same counts, the results for `Cc1[nH]ccc(=O)c1Cc1c(Cl)cccc1Cl` are 120 µM and over 64 µg/mL.

Consider `Cc1c(Cc2c(Cl)cc(Cl)cc2Cl)c(=O)ccn1Cc1ccccc1`, for which 1.5 µM corresponded to half-maximal inhibition in assay [1] (IC50). In the assay on Staphylococcus aureus, this molecule showed a minimal inhibitory concentration (MIC) of 8 µg/mL (≈ 20.4 µM). On the same counts, the results for `Cc1c(Cc2c(Cl)cccc2Cl)c(=O)ccn1C` are 11 µM and over 128 µg/mL. In assay [1], `Cc1c(Cc2c(Cl)cccc2Cl)c(=O)ccn1Cc1ccc(C(N)=O)cc1` returned an IC50 of 2.5 µM. The same molecule had a minimal inhibitory concentration (MIC) with Staphylococcus aureus of 32 µg/mL (≈ 79.7 µM).

In assay [1], `CCc1c(Cc2c(Cl)cccc2Cl)c(=O)ccn1Cc1ccccc1` yielded an IC50 of 0.78 µM. The same molecule showed an MIC in the assay on Staphylococcus aureus of 8 µg/mL (≈ 21.5 µM). The like results for `Cc1c(Cc2c(Cl)cccc2Cl)c(=O)ccn1CC(C)(C)SCc1cccc(C(F)(F)F)c1` were, in that order, 1.9 µM and 64 µg/mL (≈ 124 µM).

Regarding `CCCCc1c(C)n(Cc2ccccc2)ccc1=O`, the 50% inhibitory concentration (IC50) in assay [1] came to 61 µM. This molecule gave an MIC in the assay with Staphylococcus aureus of over 128 µg/mL.

Molecule `Cc1c(Cc2c(Cl)cccc2Cl)c(=O)ccn1CC1CCCCC1` returned an IC50 in assay [1] of 0.22 µM. Besides, the minimal inhibitory concentration (MIC) in the assay on Staphylococcus aureus was determined as 0.25 µg/mL (≈ 0.686 µM). `Cc1c(-c2ccccc2)c(=O)ccn1Cc1ccccc1` had an IC50 in assay [1] of 2.9 µM. This lies in the single-digit micromolar range. The molecule `Cc1c(Cc2c(Cl)cccc2Cl)c(=O)ccn1Cc1ccc([N+](=O)[O-])cc1` registered an IC50 in assay [1] of 1.8 µM. In the assay on Staphylococcus aureus, this molecule came in with an MIC of 16 µg/mL (≈ 39.7 µM). With `Oc1cc(Cl)ccc1Oc1ccc(Cl)cc1Cl` [TRICLOSAN], in assay [1], the concentration for half-maximal inhibition (IC50) worked out at 0.51 µM. The molecule further showed an MIC against Staphylococcus aureus of 0.125 µg/mL (≈ 0.432 µM).
